In ChEMBL document CHEMBL1126776, “Antihyperglycemic activity of novel naphthalenyl 3H-1,2,3,5-oxathiadiazole 2-oxides” (1993):
“And” between values parts separate entries of the source, which are not always exact repeats. Equal values may be shown once.

Columns and labels:
Mus musculus [1] = experiment: Percentage change in plasma glucose after 4 days of treatment in db/db mouse at 20 mg/kg (po) in a postprandial assay; assay type: functional
How it was run: (§1)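 Male db/db (C57BL/KsJ) mice; postprandial assay after 4 days of oral dosing. Result is % change in plasma glucose relative to the vehicle-treated group. Values are mean ± SE with 4–6 mice per group; p < 0.05 flagged.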

Mus musculus [2] = experiment: Percentage change in plasma glucose after 4 days of treatment in db/db mouse at 1 mg/kg (po) in a postprandial assay; assay type: functional; how it was run: as §1
Mus musculus [3] = experiment: Percentage change in plasma glucose after 4 days of treatment in db/db mouse at 100 mg/kg (po) in a postprandial assay; assay type: functional; how it was run: as §1
Mus musculus [4] = experiment: Percentage change in plasma glucose after 4 days of treatment in db/db mouse at 1 mg/kg (po) in a postprandial assay
Mus musculus [5] = experiment: Plasma glucose after treatment in obese ob/ob mice at 50 mg/kg (po); assay type: functional
How it was run: (§2)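 Female obese ob/ob (C57BL/6J) mice, 3-5 months old, fed ad libitum. Oral gavage once daily for 10 days, vehicle 0.2 mL 2% Tween 80/saline (w/v). Decapitated 4 h after the last dose; blood assayed for glucose. Mean ± SEM; p < 0.05 versus vehicle.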

Mus musculus [6] = experiment: Plasma glucose after treatment in obese ob/ob mice at 200 mg/kg (po); assay type: functional; how it was run: as §2
Mus musculus [7] = experiment: Percentage change in plasma glucose after 4 days of treatment in db/db mouse at 5 mg/kg (po) in a postprandial assay; assay type: functional; how it was run: as §1
Rattus norvegicus [8] = experiment: Volume of urine collected after treatment in nondiabetic rats at the dose of 5 mg/kg; assay type: functional
How it was run: (§3)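 Male Sprague-Dawley rats (nondiabetic), dosed daily by mouth for 11 days. Urine collected over 24 h and assayed for glucose; urine volume, water intake and food intake also measured. Values are mean ± SE, n = 6 per group.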

Mus musculus [9] = experiment: Plasma glucose after treatment in obese ob/ob mice at 5 mg/kg (po); assay type: functional; how it was run: as §2
Rattus norvegicus [10] = experiment: Plasma glucose levels of nondiabetic rats after 1 hour of drug administration (25 mg/Kg, po); assay type: functional
How it was run: (§4)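 Single oral dose to male Sprague-Dawley nondiabetic rats. Tail-tip blood sampled before dosing and at 1, 2 and 4 h after dosing for plasma glucose. Mean ± SE, n = 5 per group; compared with the respective vehicle group.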

Rattus norvegicus [11] = experiment: Volume of urine collected after treatment in nondiabetic rats at the dose of 10 mg/kg; assay type: functional; how it was run: as §3
Rattus norvegicus [12] = experiment: Volume of water consumed by the rat at a dose of 25 mg/kg; assay type: functional; how it was run: as §3
Rattus norvegicus [13] = experiment: Change in plasma glucose levels of streptozocin-diabetic rats wtih type I diabetes at dose of 5 mg/kg, po; assay type: functional
How it was run: (§5)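 Male Sprague-Dawley rats made diabetic with streptozocin (100 mg/kg, ip). Drug or vehicle given orally once daily for 3 weeks. Tail-tip blood taken 90 min after the last dose and assayed for plasma glucose. Mean ± SE, n = 9-12 per group.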

Rattus norvegicus [14] = experiment: Plasma glucose levels of nondiabetic rats after 4 hour of drug administration (25 mg/Kg, po); assay type: functional; how it was run: as §4
Rattus norvegicus [15] = experiment: Volume of water consumed by the rat at a dose of 5 mg/kg; assay type: functional; how it was run: as §3
Rattus norvegicus [16] = experiment: Volume of water consumed by the rat at a dose of 10 mg/kg; assay type: functional; how it was run: as §3
Rattus norvegicus [17] = experiment: Change in urinary glucose excretion of nondiabetic rats at the dose of 25 mg/kg; assay type: functional, Urine
Rattus norvegicus [18] = experiment: Amount of food consumed by the rat at a dose of 25 mg/kg; assay type: functional; how it was run: as §3
Rattus norvegicus [19] = experiment: Volume of urine collected after treatment in nondiabetic rats at the dose of 25 mg/kg; assay type: functional; how it was run: as §3
Mus musculus [20] = experiment: Plasma glucose after treatment in obese ob/ob mice at 20 mg/kg (po); assay type: functional; how it was run: as §2
Rattus norvegicus [21] = experiment: Plasma glucose levels of nondiabetic rats after 0 hour of drug administration (25 mg/Kg, po); assay type: functional; how it was run: as §4
Rattus norvegicus [22] = experiment: Plasma glucose levels of nondiabetic rats after 2 hour of drug administration (25 mg/Kg, po); assay type: functional; how it was run: as §4
Rattus norvegicus [23] = experiment: Change in plasma glucose levels of streptozocin-diabetic rats wtih type I diabetes at dose of 25 mg/kg, po; assay type: functional; how it was run: as §5
Rattus norvegicus [24] = experiment: Amount of food consumed by the rat at a dose of 5 mg/kg; assay type: functional; how it was run: as §3
Rattus norvegicus [25] = experiment: Amount of food consumed by the rat at a dose of 10 mg/kg; assay type: functional; how it was run: as §3
Mus musculus [26] = experiment: Percentage change in plasma glucose after 4 days of treatment in db/db mouse at 5 mg/kg (po) in a postprandial assay
[27] = dose 5 mg/kg, in the assay text read “5 mg/kg” for “100 mg/kg”

COc1ccc2cc(CC3=NOS(=O)N3)ccc2c1 (centres undefined)
Change (Mus musculus [1]): <-15%

O=S1NC(Cc2cc3ccccc3cc2C(F)(F)F)=NO1 (centres undefined)
Change (Mus musculus [2]): <-15%
Change (Mus musculus [3]; [27]): -30%

COc1cc2ccccc2cc1CC1=NOS(=O)N1 (centres undefined)
Change (Mus musculus [4]): -16%

O=S1NC(/C=C/c2ccc3ccccc3c2)=NO1 (centres undefined)
Change (Mus musculus [1]): <-15%

CN(C)C(=N)NC(=N)N [METFORMIN]
Glucose level (Mus musculus [5]): 253 mg/dL
Glucose level (Mus musculus [6]): 208 mg/dL

O=S1NC(Cc2ccc3ccc(Cl)cc3c2)=NO1 (centres undefined)
Change (Mus musculus [7]): <-15%

N#Cc1cccc2ccc(CC3=NOS(=O)N3)cc12 (centres undefined)
Change (Mus musculus [2]): <-15%
Change (Mus musculus [7]): <-15%

O=S1NC(Cc2ccc3c(Cl)cccc3c2)=NO1 (centres undefined)
urine volume (Rattus norvegicus [8]): 29 mL/day
Glucose level (Mus musculus [9]): 223 mg/dL
Glucose level (Rattus norvegicus [10]): 120 mg/dL
urine volume (Rattus norvegicus [11]): 23 mL/day
Consumption (Rattus norvegicus [12]): 59 mL/day
Glucose level (Rattus norvegicus [13]): 329 mg/dL
Change (Mus musculus [3]; dose 100 mg/kg): -44% and -21%
Glucose level (Rattus norvegicus [14]): 118 mg/dL
Consumption (Rattus norvegicus [15]): 49 mL/day
Consumption (Rattus norvegicus [16]): 45 mL/day
Glucose level (Rattus norvegicus [17]): 5.7 g dl-1 and 2.1 g day-1
Consumption (Rattus norvegicus [18]): 25 g/day
urine volume (Rattus norvegicus [19]): 37 mL/day
Glucose level (Mus musculus [20]): 199 mg/dL
Glucose level (Rattus norvegicus [21]): 111 mg/dL
Glucose level (Rattus norvegicus [22]): 122 mg/dL
Glucose level (Rattus norvegicus [23]): 255 mg/dL
Consumption (Rattus norvegicus [24]): 25 g/day
Consumption (Rattus norvegicus [25]): 25 g/day

O=S1NC(Cc2cc(Br)c3ccccc3c2)=NO1 (centres undefined)
Change (Mus musculus [2]): <-15%
Change (Mus musculus [7]): -21%

O=S1NC(Cc2ccc3cc(Br)ccc3c2)=NO1 (centres undefined)
Change (Mus musculus [2]): <-15%
Change (Mus musculus [7]): -25%

Cc1ccc2ccc(CC3=NOS(=O)N3)cc2c1Br (centres undefined)
Change (Mus musculus [7]): -21%

O=S1NC(CSc2ccc3ccccc3c2)=NO1 (centres undefined)
Change (Mus musculus [1]): -40%

COc1ccc2ccc(CC3=NOS(=O)N3)cc2c1 (centres undefined)
Change (Mus musculus [7]): -19%

CCc1cccc2cc(CC3=NOS(=O)N3)ccc12 (centres undefined)
Change (Mus musculus [2]): <-15%
Change (Mus musculus [3]; [27]): -23%

O=S1NC(COc2ccc3ccccc3c2)=NO1 (centres undefined)
Change (Mus musculus [1]): <-15%

O=S1NC(Cc2ccc3ccccc3c2Cl)=NO1 (centres undefined)
Change (Mus musculus [2]): <-15%
Change (Mus musculus [3]; [27]): -27%

C=Cc1cccc2cc(CC3=NOS(=O)N3)ccc12 (centres undefined)
Change (Mus musculus [7]): -17%

CC(CC1=NOS(=O)N1)c1ccc2ccccc2c1 (centres undefined)
Change (Mus musculus [1]): -27%

CCc1c(CC2=NOS(=O)N2)ccc2ccccc12 (centres undefined)
Change (Mus musculus [2]): <-15%
Change (Mus musculus [3]; dose 5 mg/kg, in the assay text read “at 5 mg/kg” for “at 100 mg/kg”): -24%

CSc1cccc2cc(CC3=NOS(=O)N3)ccc12 (centres undefined)
Change (Mus musculus [7]): <-15%

O=S1NC(c2ccc3ccccc3c2)=NO1 (centres undefined)
Change (Mus musculus [1]): <-15%

O=S1NC(Cc2cc3ccccc3cc2Cl)=NO1 (centres undefined)
Change (Mus musculus [2]): <-15%
Change (Mus musculus [3]; [27]): -44%

COc1cccc2cc(CC3=NOS(=O)N3)ccc12 (centres undefined)
Change (Mus musculus [4]): <-15%
Change (Mus musculus [26]): <-15%

O=S1NC(Cc2ccc3cc(F)ccc3c2Cl)=NO1 (centres undefined)
Change (Mus musculus [26]): <-15%

Cc1cccc2cc(CC3=NOS(=O)N3)ccc12 (centres undefined)
Change (Mus musculus [2]): <-15%
Change (Mus musculus [3]; [27]): -37%

C#Cc1cccc2cc(CC3=NOS(=O)N3)ccc12 (centres undefined)
Change (Mus musculus [2]): -19%
Change (Mus musculus [3]; [27]): -45%

CSc1ccc(Br)c2ccc(CC3=NOS(=O)N3)cc12 (centres undefined)
Change (Mus musculus [2]): <-15%
Change (Mus musculus [7]): -19%

COc1ccc(Cl)cc1C(=O)NCCc1ccc(S(=O)(=O)NC(=O)NC2CCCCC2)cc1 [GLYBURIDE]
Glucose level (Mus musculus [9]): 297 mg/dL
Glucose level (Rattus norvegicus [10]): 71 mg/dL
Glucose level (Rattus norvegicus [14]): 55 mg/dL
Glucose level (Mus musculus [20]): 311 mg/dL
Glucose level (Rattus norvegicus [21]): 110 mg/dL
Glucose level (Rattus norvegicus [22]): 51 mg/dL

O=S1NC(CCCc2ccc3ccccc3c2)=NO1 (centres undefined)
Change (Mus musculus [1]): <-15%

Cc1cc2ccccc2c(Br)c1CC1=NOS(=O)N1 (centres undefined)
Change (Mus musculus [2]): <-15%
Change (Mus musculus [7]): -34%

O=S1NC(CCc2ccc3ccccc3c2)=NO1 (centres undefined)
Change (Mus musculus [1]): -38%

Cc1cc2ccccc2c(C)c1CC1=NOS(=O)N1 (centres undefined)
Change (Mus musculus [2]): <-15%
Change (Mus musculus [7]): -45%

O=S1NC(Cc2ccc3c(C(F)(F)F)cccc3c2)=NO1 (centres undefined)
Change (Mus musculus [2]): <-15%
Change (Mus musculus [3]; [27]): -30%

O=S1NC(C(Cc2ccccc2)c2ccc3ccccc3c2)=NO1 (centres undefined)
Change (Mus musculus [1]): <-15%

O=S1NC(Cc2ccc3cccc(Cl)c3c2)=NO1 (centres undefined)
Change (Mus musculus [2]): <-15%
Change (Mus musculus [3]; [27]): -55%

O=S1NC(Cc2ccc3ccccc3c2)=NO1 (centres undefined)
Change (Mus musculus [7]): <-15%
Change (Mus musculus [1]): -37%

COc1ccc(Br)c2cc(CC3=NOS(=O)N3)ccc12 (centres undefined)
Change (Mus musculus [2]): <-15%

O=S1NC(Cc2ccc3c(Br)cccc3c2)=NO1 (centres undefined)
Change (Mus musculus [3]; dose 100 mg/kg): -47% and -35%

O=S1NC(Cc2ccc3ccccc3c2Br)=NO1 (centres undefined)
Change (Mus musculus [3]; dose 100 mg/kg): -40% and -21%

Cc1c(CC2=NOS(=O)N2)ccc2ccccc12 (centres undefined)
Change (Mus musculus [3]; dose 100 mg/kg): -36% and -20%

CC(C)(C1=NOS(=O)N1)c1ccc2ccccc2c1 (centres undefined)
Change (Mus musculus [1]): <-15%

Cc1cc2ccccc2cc1CC1=NOS(=O)N1 (centres undefined)
Change (Mus musculus [3]; dose 100 mg/kg): -36% and -20%

O=S1NC(Cc2ccc3cccc(Br)c3c2)=NO1 (centres undefined)
Change (Mus musculus [3]; dose 100 mg/kg): -59% and -48%

O=S1NC(Cc2ccc3ccc(Br)cc3c2)=NO1 (centres undefined)
Change (Mus musculus [7]): <-15%

O=S1NC(Cc2ccc3cc(F)ccc3c2Br)=NO1 (centres undefined)
Change (Mus musculus [7]): -16%

CC(C1=NOS(=O)N1)c1ccc2ccccc2c1 (centres undefined)
Change (Mus musculus [1]): -49%

O=S1NC(Cc2cc3ccccc3cc2Br)=NO1 (centres undefined)
Change (Mus musculus [2]): <-15%
Change (Mus musculus [7]): -28%

O=S1NC(Cc2ccc3ccccc3c2F)=NO1 (centres undefined)
Change (Mus musculus [2]): <-15%
Change (Mus musculus [3]; [27]): -39%

Cc1ccc2ccc(CC3=NOS(=O)N3)cc2c1 (centres undefined)
Change (Mus musculus [1]): -36%

COC(CC1=NOS(=O)N1)c1ccc2ccccc2c1 (centres undefined)
Change (Mus musculus [1]): <-15%

COc1c(CC2=NOS(=O)N2)ccc2ccccc12 (centres undefined)
Change (Mus musculus [2]): <-15%
Change (Mus musculus [7]): -43%

COc1c(CC2=NOS(=O)N2)cc(Cl)c2ccccc12 (centres undefined)
Change (Mus musculus [2]): -17%
Change (Mus musculus [7]): -31%

O=S1NC(CCCCc2ccc3ccccc3c2)=NO1 (centres undefined)
Change (Mus musculus [3]; dose 100 mg/kg): -28%

CC1(COc2ccc(CC3SC(=O)NC3=O)cc2)CCCCC1 (centres undefined) [CIGLITAZONE]
Glucose level (Mus musculus [20]): 189 mg/dL
